Assay outcomes from PubChem BioAssay.
PME-1 primary: PME-1 inhibitors via competitive probe labeling, primary screen, biochemical, fluorescence polarization, FP-Rh probe, HTS | Protein phosphatase methylesterase 1 (Homo sapiens), Q9Y570 | recombinant PME-1 | inhibition, % at 5.9 µM | hit rate 0.53% among 320,000 | AID 2130, 2009;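 active means inhibition above the campaign mean of all compounds plus 3 SD, cut at about 26% in these data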;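 further: competitive labeling of PME-1 active site by serine hydrolase directed probe; 0% = PME-1 with DMSO and 100% = wells lacking PME-1 enzyme; inhibitors block probe labeling so polarization falls and inhibition rises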
TCR CD3 inh: inhibitors of human TCR-CD3 interaction, primary screen, biochemical, fluorescence, TAMRA-labeled TCR probe; T-cell receptor (TCR); inhibition, % at 9.4 µM; hit rate 0.37% among 360,000; AID 651800, 2012;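 further: recombinant mutant TCR 2C K166C tagged with TAMRA read by polarization; 0% = receptor in buffer alone and 100% = receptor with positive control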
SIAE inh: human SIAE inhibitors, primary screen, biochemical, fluorescence polarization, FP-Rh probe, 1536-well HTS | Sialate O-acetylesterase (Homo sapiens), Q9HAT2 | SIAE FP-Rh probe binding | inhibition, % at 9.66 µM | hit rate 0.69% among 370,000 | AID 1053197, 2014;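 active means inhibition above a cutoff: mean of compounds within the control limits plus 3 SD of those, cut at about 17% in these data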;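 further: 0% = plate median of compound wells and 100% = probe without SIAE protein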
Target sequence (Q9HAT2 whole entry, looked up): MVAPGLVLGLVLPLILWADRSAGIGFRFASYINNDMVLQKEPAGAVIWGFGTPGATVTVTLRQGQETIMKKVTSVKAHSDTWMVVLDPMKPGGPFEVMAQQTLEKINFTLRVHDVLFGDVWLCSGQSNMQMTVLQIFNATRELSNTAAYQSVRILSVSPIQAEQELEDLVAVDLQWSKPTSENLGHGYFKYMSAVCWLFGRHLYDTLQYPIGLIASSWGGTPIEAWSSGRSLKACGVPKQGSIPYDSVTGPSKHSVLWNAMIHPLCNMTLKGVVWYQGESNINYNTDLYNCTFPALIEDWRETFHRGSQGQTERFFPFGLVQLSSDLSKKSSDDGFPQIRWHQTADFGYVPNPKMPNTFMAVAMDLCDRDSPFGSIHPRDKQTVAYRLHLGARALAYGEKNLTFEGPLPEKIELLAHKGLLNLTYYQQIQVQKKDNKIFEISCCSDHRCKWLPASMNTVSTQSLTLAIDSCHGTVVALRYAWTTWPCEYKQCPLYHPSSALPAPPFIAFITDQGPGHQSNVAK
HTRA1 inh: HTRA1 serine protease inhibitors, primary screen, biochemical, fluorescence polarization, HTS. Q92743. recombinant HTRA1, FP-rhodamine activity-based probe. inhibition, % at 5.96 µM. hit rate 0.5% among 340,000. AID 504803, 2011; in the data active means inhibition above about 36%;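 further: 0% = enzyme with DMSO and 100% = wells lacking enzyme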
mABHD4 FP: ABHD4 inhibitors, primary screen, biochemical, fluorescence polarization, mouse; (Lyso)-N-acylphosphatidylethanolamine lipase (Mus musculus), Q8VD66; purified mABHD4, FP-Rh probe fluorescence polarization; inhibition, % at 8.92 µM; hit rate 0.54% among 370,000; AID 720543, 2013;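 active means inhibition exceeding the mean over every tested compound plus 3 SD, cut at about 30% in these data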;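 further: 0% = plate median of compound wells and 100% = S159A mutant with DMSO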
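Test system: mouse ABHD4 enzyme, wild type. Reagent: FP-Rh fluorescent activity-based probe, added after compound pre-incubation. Timing: pre-incubation 45 min, probe exposure 60 min, at 25 °C. Technique: FP readout, ex 525 nm / em 598 nm. Benchmarks: high control S159A mutant with DMSO, low control median of compound wells.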
Fam108B counter: mouse Fam108B serine hydrolase inhibitors, primary screen, counter-screen for RBBP9 inhibitor project, biochemical, fluorescence polarization; recombinant Fam108B, FP-Rh probe fluorescence polarization; inhibition, % at 9.51 µM; hit rate 0.33% among 300,000; AID 1947, 2009;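 active means inhibition above the screen mean inhibition plus 3 SD, computed separately per campaign, cut at about 18% in these data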;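 further: inhibitors lower polarization as less probe binds the enzyme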
BSA TAMRA ctr: compounds interfering with TAMRA-BSA probe, counter-screen for TCR-CD3 interaction inhibitor project, biochemical, fluorescence, TAMRA-labeled BSA | shares compounds with TCR CD3 inh | TAMRA-labeled BSA probe fluorescence counterscreen | inhibition, % at 9.4 µM | hit rate 10% among 1,200 | AID 652035, 2013; in the data active means inhibition above about 23%;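 further: 0% = buffer low control and 100% = reference high control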
TCR-CD3 inh conf: TCR-CD3 interaction inhibitors, retest, confirmation, biochemical, fluorescence, TAMRA-labeled TCR probe; shares compounds with TCR CD3 inh; TAMRA-labeled TCR probe fluorescence binding assay; inhibition, % at 9.4 µM; hit rate 48% among 1,200; AID 652036, 2013
* hit, by the source's call; . = not tested or not shown. Most compounds without a hit are left out; they make up all but 1.8% or so of the library. Unless noted, no stated cut-off is given here; in the data, active means inhibition above about 19%; inactive means the rest.

SMILES	PME-1 primary	TCR CD3 inh	SIAE inh	HTRA1 inh	mABHD4 FP	Fam108B counter	BSA TAMRA ctr	TCR-CD3 inh conf
Nc1c(/C=C2/C=CC(=O)C(O)=C2)c(=O)nc2sc(CC(=O)N3CCCCC3)nn12	4.8	26.2*	1.4	14.2	4.6	13.4	-19.3	41.8*
CC(=O)OCCn1c2nc(=O)[nH]c(=O)c-2nc2cc(C)c(C)cc21	.	36.7*	20.4*	11.9	23.6	.	50.5*	34.0*
S=C(Nc1ccccc1Cl)OCCN1CCCC12CCC(c1ccccc1)CC2 (configuration not stated)	.	.	2.2	.	4.3	.	.	.
Cc1nc2ccc(NC(=O)NCCO)cc2s1	-0.1	-3.4	-7.1	7.5	6.5	-0.8	.	.
COC(=O)[C@]12C[C@H](CC(=O)N3CCCCC3)C(=O)N(Cc3cccc4ccccc34)C1=C[C@H](C1CCCC1)O[C@@H]2C	.	.	10.1	.	5.9	.	.	.
CC(C)c1ccc(NC(=O)C(c2ccccc2)N2CCOCC2)cc1 (configuration not stated)	-5.0	23.7*	0.8	-3.6	-11.2	-3.7	10.6	7.6
COC(=O)c1ccc(S(=O)(=O)N2CCC(NC(=O)CCc3ccccc3)CC2)cc1	.	.	-7.4	.	0.0	.	.	.
O=C(NCCN1CCC(Cc2ccccc2)CC1)C1CCCN(S(=O)(=O)c2ccc(Cl)s2)C1 (configuration not stated)	.	.	4.2	.	14.2	.	.	.
CC(c1ccc(NC(=O)OC(C)(C)C)cc1)c1cn(C)c2ccccc12 (configuration not stated)	.	.	2.2	.	-13.7	.	.	.
COc1ccc(N2CCN(C(=O)COC(=O)CSc3ccccc3)CC2)cc1	.	2.4	1.2	10.2	1.5	.	.	.
CC1CCN(C2=C(NS(=O)(=O)c3ccc(Cl)cc3)C(=O)c3ccccc3C2=O)CC1	5.5	9.9	7.5	10.1	16.9	7.1	.	.
Cc1cc(/C=N/n2c(COc3ccccc3C)nc3ccccc3c2=O)c(O)c([N+](=O)[O-])c1	-2.0	20.6*	9.8	31.8	3.4	11.7	13.7	52.8*
C[C@@H]1CN([C@@H](C)CO)C(=O)Cc2cc(NC(=O)Nc3ccc(C(F)(F)F)cc3)ccc2O[C@@H]1CN(C)S(=O)(=O)c1ccc(Cl)cc1	.	48.0*	-154.5	-154.8	-91.2	.	13.5	25.8*
Cc1c(C(=O)N2CCC(C)CC2)oc2ccc3c(c12)C(O)CC1(CCCCC1)O3 (configuration not stated)	3.0	21.4*	-12.9	-23.3	10.6	1.5	2.2	5.3
CCc1ccc(N2CC(C(=O)OCc3nc4ccsc4c(=O)[nH]3)CC2=O)cc1 (configuration not stated)	-5.6	27.3*	-1.6	12.2	3.3	.	-11.4	12.2
CC(=O)Nc1ccc(NC(=O)CC(c2ccccc2)c2ccccc2)cc1	2.2	113.9*	4.8	-4.2	3.2	-2.2	23.0*	6.7
Nc1cc(OCC(F)(F)F)cc([N+](=O)[O-])c1	-3.9	10.3	-1.1	-2.6	8.1	7.3	.	.
CCN(CC(=O)Nc1ccc(C(C)=O)cc1)CC(=O)Nc1ccc2c(c1)OCCO2	.	-1.5	6.5	-4.0	13.7	.	.	.
OC(c1ccc(F)cc1)c1nc(-c2ccncc2)cs1 (configuration not stated)	.	46.5*	0.9	.	1.6	.	4.9	1.4
N#CCC[C@H]1CC[C@]2(CCCN(C(=O)c3ccccc3)C2)O1	.	.	-1.8	.	-13.1	.	.	.
O=[N+]([O-])c1cc(Cl)ccc1N1CCCC1	4.9	3.0	0.5	0.3	-0.6	-1.6	.	.
C[C@@H]1CN([C@H](C)CO)C(=O)c2cc(NC(=O)Nc3ccc(C(F)(F)F)cc3)ccc2O[C@H]1CN(C)Cc1ccc(Cl)c(Cl)c1	.	27.2*	-11.5	-47.4	-14.5	.	23.6*	45.7*
COC(=O)CSc1ncnc2c(C)csc12	2.4	1.4	7.4	.	-6.8	0.5	.	.
